# Sampled rows, rich in hits. Any-hit rate of the full collection: about 2.3%.
# TRPC4 PAM: positive allosteric modulators of TRPC4, primary screen, cell-based, mouse TRPC4beta, HEK293 mu-opioid, Fluo-4 calcium. actives 0.42% (n = 310,000). Short transient receptor potential channel 4 (Mus musculus), Q9QUQ5. B-score at 10 µM. AID 2227, 2009. DAMGO EC20, Fluo-4 Ca2+ flux; hits give high values;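 active = B-score of calcium response area above 5 SD of library B-scores, with initial fluorescence ratio within 5 SD of library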;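 note: B-score of integrated fluorescence ratio over time as area under calcium response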
# TRPC4 agonist: activators of mouse TRPC4 channel, primary screen, Fluo4 calcium, HEK293 TRPC4beta/mu-opioid cells; B-score at 10 µM; Fluo4 calcium fluorescence; hits give high values; Short transient receptor potential channel 4 (Mus musculus), Q9QUQ5; AID 2237, 2010; actives 0.49% (n = 310,000);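 active = B-score above 5 SD of library B-scores, and initial fluorescence ratio not above library mean plus 5 SD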;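 note: positive B-score marks a calcium rise read as TRPC4 activation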
#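 Assay system: HEK293 stable line with TRPC4beta plus mu-opioid receptor. Times: dye 45 min RT, read 110 s. Measured by: kinetic Fluo4 calcium fluorescence. Measure: B score of integrated ratio. Controls: assay buffer as low control, maximal DAMGO as high control.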
# TRPC6 inh: mouse TRPC6 channel inhibitors, primary screen, cell-based, HEK293, membrane potential dye | AID 2553, 2010 | ACh-evoked depolarization; hits give low values | actives 1.1% (n = 310,000) | Short transient receptor potential channel 6 (Mus musculus), Q61143 | B-score at 10 µM;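 active = B-score under library mean minus 3 SD, initial fluorescence not abnormally high, positive integrated signal ratio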;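 note: B-score derived from integrated fluorescence ratio over the kinetic read; more negative B-score means stronger inhibition of depolarization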
# TRPC4 inh: inhibitors of mouse TRPC4 channel, primary screen, Fluo4 calcium, HEK293 TRPC4beta/mu-opioid cells | Short transient receptor potential channel 4 (Mus musculus), Q9QUQ5 | B-score at 10 µM | DAMGO-evoked Fluo4 calcium flux; hits give low values | AID 2247, 2010 | actives 0.39% (n = 300,000);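 active = B-score over 3 SD under the library average, no early fluorescence shift, positive overall ratio signal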
#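 Assay system: TRPC4beta/mu-opioid receptor HEK293 cell line; compound dosing: single concentration per test compound; detection: Fluo4 Ca2+ flux fluorescence; evaluation: per-well B score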
# TRPC6 activator: mouse TRPC6 channel activators, primary screen, cell-based, HEK293, membrane potential dye. Short transient receptor potential channel 6 (Mus musculus), Q61143. HEK293-TRPC6 membrane potential dye fluorescence; hits give high values. B-score at 10 µM. actives 0.13% (n = 310,000);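 active = B-score of the integrated fluorescence ratio above library mean plus 3 SD, and starting fluorescence ratio within library mean plus 5 SD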;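 note: higher score means more depolarization so channel activation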
# TRPC4 sel inh 2: second selectivity test of TRPC6 inhibitors: effect on mouse TRPC4; shares compounds with TRPC6 inh; actives 42% (n = 920); AID 2776; inhibition, % at 10 µM; HEK293 TRPC4/MOR, membrane potential dye fluorescence; channel activated by saturating DAMGO dose;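 active = compounds whose fluorescence signal differed from control wells by over 3 SD, either direction, in both duplicate plates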
# TRPC4 spec: mouse TRPC4 modulation by TRPC6 hits, confirmation, selectivity assay for TRPC6 inhibitor project, cell-based, HEK293 TRPC4/mu-opioid, membrane potential dye | activity change, negative = inhibition, % at 10 µM | membrane potential fluorescence | shares compounds with TRPC6 inh | actives 61% (n = 920) | AID 2777, 2010;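 active = rise or fall in signal beyond 3 SD of buffer-only wells in both replicate plates, either sign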;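 note: integrated kinetic ratio of fluorescence range over baseline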
# HEK293 MPD ctr 2-1: nonspecific membrane potential effects, parental HEK293, confirmation, counter-screen for TRPC6 inhibitor project, cell-based, second counter screen; signal change vs control, % at 10 µM; actives 31% (n = 920); AID 2779, 2010; parental HEK293 membrane potential dye fluorescence; maximal acetylcholine challenge after compound addition; shares compounds with TRPC6 inh;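 active = membrane potential signal moving either way by over 3 SD of the maximum-effect control, in both duplicate plates, meaning non-specific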
# HEK293 MPD ctr-1: membrane potential modulation in parental HEK293, confirmation, counter-screen for TRPC6 inhibitor project, cell-based; shares compounds with TRPC6 inh; parental HEK293 membrane potential dye fluorescence; actives 60% (n = 920); membrane potential signal change, % at 10 µM;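 active = membrane potential signal shifting up or down by more than 3 SD of buffer-only wells, on both duplicate plates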
# HEK293 MPD ctr-2: parental HEK293 membrane potential modulation, confirmation, counter-screen for TRPC6 modulator project, cell-based; shares compounds with TRPC6 inh; membrane potential dye fluorescence; membrane potential signal change, % at 10 µM; actives 51% (n = 2,400);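 active = membrane potential signal moves up or down beyond 5 SD from buffer-only wells, on both duplicate plates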
# HEK293 MPD ctr 2-2: parental HEK293 nonspecific activity of TRPC6 modulators, second screen | membrane potential dye fluorescence; after compound, maximal acetylcholine stimulation | inhibition, % at 10 µM | AID 488926 | actives 14% (n = 2,400) | shares compounds with TRPC6 inh;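 active = membrane potential signal drops by more than 5 SD from the mean control signal, in both duplicate plates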;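 note: plate controls were acetylcholine ECmax control wells for no effect and buffer only wells for full effect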
# TRPC4/MOR mod: TRPC4 modulation by TRPC6 hit compounds, confirmation, selectivity assay for TRPC6 modulator project, cell-based, HEK293 TRPC4/mu-opioid, membrane potential dye, mouse; shares compounds with TRPC6 inh; membrane potential fluorescence; percent change from control (negative = decrease, positive = increase), % at 10 µM; actives 69% (n = 2,400); AID 488927, 2010;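 active = membrane potential signal moved up or down beyond 5 SD of buffer control wells, in both duplicate plates, actives on both sides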;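 note: plate controls were assay buffer wells for no effect and DAMGO maximal-effect wells for full effect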
# TRPC4/MOR inh 2: second check of whether TRPC6 modulators also affect mouse TRPC4 | shares compounds with TRPC6 inh | HEK293 TRPC4/mu-opioid, membrane potential dye fluorescence; stimulated with maximal-effect DAMGO | inhibition, % at 10 µM | AID 488928 | actives 55% (n = 2,400);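 active = drop in membrane potential signal beyond 5 SD of the control wells in both duplicate plates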;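 note: TRPC4 counter screen for TRPC6 hits run under conditions tuned for TRPC6 not TRPC4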
# TRPC6 inh conf: mouse TRPC6 channel inhibitors, confirmation, HEK293 cells, membrane potential dye, duplicate | shares compounds with TRPC6 inh | ACh-evoked depolarization | inhibition, % at 10 µM | actives 43% (n = 3,300) | AID 488960, 2010;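 active = fluorescence ratio falls more than 5 SD below the full-stimulation control mean, in both duplicate runs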;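 note: integrated fluorescence ratio of peak minus minimum over baseline after agonist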
# TRPC6 act confirm: mouse TRPC6 channel activators, confirmation, HEK293 cells, membrane potential dye, duplicate; HEK293-TRPC6 membrane potential dye fluorescence, FDSS; activation, % at 10 µM; actives 11% (n = 2,800); AID 488961, 2010; shares compounds with TRPC6 inh;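 active = ratio signal rise beyond 5 SD above unstimulated control wells' mean, seen in both duplicate runs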;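 note: plate controls were buffer EC0 wells for no effect and acetylcholine ECmax response for full effect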
# Active calls of the source: *; i = inactive; . = no result given.
SMILES,TRPC4 PAM,TRPC4 agonist,TRPC6 inh,TRPC4 inh,TRPC6 activator,HEK293 MPD ctr-2,HEK293 MPD ctr 2-2,TRPC4/MOR mod,TRPC4/MOR inh 2,TRPC6 inh conf,TRPC6 act confirm,others
O=C(O)c1cccc(S(=O)(=O)N(Cc2ccccc2)c2cccc(C(F)(F)F)c2)c1,i,i,i,i,i,.,.,.,.,.,.,
COc1ccc(C(=O)NCc2nnc(SCC(=O)NCc3ccco3)o2)cc1OC,i,i,i,i,i,.,.,.,.,.,.,
Cc1ccccc1OCC(=O)NNC(=O)c1cc(S(=O)(=O)N2CCOCC2)ccc1N1CCCC1,i,i,i,i,i,.,.,.,.,.,.,
Cc1ccc(O)c([C@H](CCN(C(C)C)C(C)C)c2ccccc2)c1,i,i,-6.2*,i,i,174%*,96%*,33%*,41%*,87%*,.,
C/C(=N\NC(=O)c1c(C)nc2ccccn12)c1ccco1,i,i,-5.7*,i,i,-309%*,i,-60%*,36%*,50%*,i,
O=C1/C(=C/c2ccc([N+](=O)[O-])cc2)CCC1C1CCCC1 (stereo not drawn),i,i,i,i,i,.,.,.,.,.,.,
Cc1ccc(S(=O)(=O)Nc2nc3ccc(S(C)(=O)=O)cc3s2)cc1,i,i,i,i,i,.,.,.,.,.,.,
Cn1c(=O)c(C(=O)Nc2ccccn2)c(O)c2ccccc21,i,i,-8.7*,i,i,.,.,.,.,i,i,TRPC4 sel inh 2=i;TRPC4 spec=-21%*;HEK293 MPD ctr 2-1=i;HEK293 MPD ctr-1=-327%*
CC(C)OP(=O)(c1ccc(N(C)C)cc1)C(O)c1cccnc1 (stereo not drawn),i,i,i,i,i,.,.,.,.,.,.,
Cc1onc(-c2ccccc2)c1C(=O)NC(=S)NNC(=O)c1ccncc1,i,i,i,i,i,.,.,.,.,.,.,
CCOC(=O)c1ccc(NC(=S)N(CCCN2CCCCCC2)Cc2ccco2)cc1,i,i,-5.7*,i,i,i,i,i,77%*,56%*,i,
Cc1ccnc(Nc2nc(-c3ccc(O)cc3O)cs2)c1,i,i,i,i,i,.,.,.,.,.,.,
CCOC(=O)c1ccc(NC(=S)NCc2ccc(S(N)(=O)=O)cc2)cc1,i,i,-5.3*,i,i,i,i,i,i,48%*,.,
Cc1cccn2c(=O)c3cc(C(=O)NCc4cccnc4)c(=N)n(C(C)C)c3nc12,i,i,-6.2*,i,i,i,i,i,38%*,i,i,
CC(/C=N/n1c(-c2n[nH]c3c2CCC3)n[nH]c1=S)=C\c1ccco1,i,i,-8.4*,i,i,.,.,.,.,70%*,i,TRPC4 sel inh 2=i;TRPC4 spec=i;HEK293 MPD ctr 2-1=-11%*;HEK293 MPD ctr-1=i
Cc1ccc(-c2nnc(SCC(=O)NNC(=O)COc3cccc(C)c3)n2C)cc1,i,i,i,i,i,.,.,.,.,.,.,
Cc1cc(C(=O)COc2cccnc2[N+](=O)[O-])c(C)n1Cc1cccs1,i,i,i,i,i,.,.,.,.,.,.,
Cc1ccccc1NC(=O)c1ccc(NC(=O)C2CC(=O)OC23CCCCC3)cc1 (stereo not drawn),i,i,i,i,i,.,.,.,.,.,.,
CCOC(=O)c1cnc2c(C(=O)OC)cccc2c1NCc1cccnc1,i,i,-6.2*,i,i,i,i,14%*,i,i,i,
CCN(CC)c1ccc(/C=C2/C(=O)ON=C2C)cc1,i,i,i,i,13*,799%*,i,59%*,i,i,133%*,
Cc1ccccc1OCC(=O)NCCC1=CCCCC1,i,i,-5.7*,i,i,i,i,14%*,i,i,i,
Cc1ccc(/C=C/C(=O)c2ccc(N3CCOCC3)cc2)s1,i,i,i,i,i,.,.,.,.,.,.,
C=CCc1ccc(OCC(O)CN2CCN(c3ccccc3OC)CC2)c(OC)c1 (stereo not drawn),i,i,i,i,i,.,.,.,.,.,.,
Fc1cccc(NCc2cn3ccccc3n2)c1,i,i,-5.5*,i,i,i,i,i,i,i,i,
